High-throughput results deposited in PubChem by several laboratories.
NadD inh: inhibitors of S. aureus NadD, primary screen, biochemical, colorimetric, uHTS | purified NadD enzyme, colorimetric absorbance read-out | actives 0.78% (n = 360,000) | Nicotinate-nucleotide adenylyltransferase NadD (Staphylococcus aureus N315) | inhibition, % at 20 µM | AID 602399, 2012; in the data active = inhibition above about 26%
Beta2AR agonist: beta2AR agonists driving receptor internalization, primary screen, cell-based, FAP fluorogen, flow cytometry. Beta-2 adrenergic receptor (Homo sapiens), P07550. Am2.2-beta2AR cells. response, % (no concentration beside the values). actives 0.43% (n = 340,000);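 active = response above a set limit, near 3 SD of response in nonfluorescent compounds, cut at about 42% in these data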
GRK2 aptamer HTS: compounds blocking aptamer binding on GRK2 – biochemical, human GRK2, bead flow cytometry, HTS, primary screen; Beta-adrenergic receptor kinase 1 (Homo sapiens), P25098; FAM-aptamer displacement from GRK2; inhibition of aptamer binding, % at 10 µM; actives 0.59% (n = 330,000);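 active = inhibition of aptamer binding above 40%, roughly 3 SD of noise, on plates passing a quality check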;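 note: median bead fluorescence of bound FAM aptamer so fluorescent compounds give negative values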
SENP1 inh: human SENP1 catalytic domain inhibitors, primary screen, biochemical, FRET, uHTS. actives 0.21% (n = 360,000). AID 624204, 2012. Sentrin-specific protease 1 (Homo sapiens), Q9P0U3. inhibition, % at 10 µM. recombinant SENP1 catalytic domain, CyPet-SUMO1-YPet FRET cleavage;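 active = inhibition at least 30% at 10 µM, raw YFP signal under a set limit, fluorescence ratio 0.5 to 1.5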;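 note: 0% = enzyme with DMSO and 100% = no enzyme wells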
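Test system: recombinant human SENP1 catalytic domain, His6-tagged / Medium: pH 8 Tris buffer with EDTA, NaCl, BME, BSA, NP40, catalase / Also added: SUMO1 FRET substrate flanked by Cypet and Ypet, 25 nM / Times: 50 min reaction at room temperature / Signal: FRET, CFP and YFP emission / Control set: no-enzyme low control and enzyme-plus-DMSO high control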
ABHD5 PLIN5 PPI: ABHD5-PLIN5 interaction inhibitors, primary screen, cell lysate, split luciferase complementation, luminescence; actives 0.78% (n = 360,000); Split G. princeps luciferase complementation, 4 h; AID 602281, 2012; inhibition, % at 4 µM;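 active = inhibition above the mean inhibition across every tested compound plus 3 SD, cut at about 22% in these data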;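 note: 0% = DMSO only wells and the 100% control is not disclosed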
Target sequence (Q00G26 whole entry, looked up): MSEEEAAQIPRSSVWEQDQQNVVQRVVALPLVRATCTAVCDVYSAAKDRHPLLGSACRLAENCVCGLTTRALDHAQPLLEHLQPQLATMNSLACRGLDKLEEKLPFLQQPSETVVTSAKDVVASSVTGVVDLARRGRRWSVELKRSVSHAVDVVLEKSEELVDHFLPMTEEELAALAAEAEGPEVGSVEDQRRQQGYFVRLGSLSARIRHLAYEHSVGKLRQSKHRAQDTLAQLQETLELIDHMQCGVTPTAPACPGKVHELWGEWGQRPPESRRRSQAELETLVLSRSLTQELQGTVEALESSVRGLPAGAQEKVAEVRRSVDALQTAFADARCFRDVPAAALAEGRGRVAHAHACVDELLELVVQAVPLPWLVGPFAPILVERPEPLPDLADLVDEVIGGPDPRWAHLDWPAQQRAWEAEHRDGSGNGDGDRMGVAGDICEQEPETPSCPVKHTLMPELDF
Target sequence (Q8WTS1 whole entry, looked up): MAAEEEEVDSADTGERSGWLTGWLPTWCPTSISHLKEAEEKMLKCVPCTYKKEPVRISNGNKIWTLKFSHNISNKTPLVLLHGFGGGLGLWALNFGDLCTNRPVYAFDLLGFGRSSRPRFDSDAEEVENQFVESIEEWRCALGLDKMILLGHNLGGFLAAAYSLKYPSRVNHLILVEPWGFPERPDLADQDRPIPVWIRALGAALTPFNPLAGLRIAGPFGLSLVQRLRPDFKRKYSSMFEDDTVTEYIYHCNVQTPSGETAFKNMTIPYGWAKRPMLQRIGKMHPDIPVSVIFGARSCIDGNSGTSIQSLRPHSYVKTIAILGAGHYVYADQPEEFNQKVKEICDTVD
GRK2 CP1: GRK2 aptamer-displacing inhibitors, retest, confirmation, biochemical, cherry pick 1, bead flow cytometry; shares compounds with GRK2 aptamer HTS; bead-bound GRK2, FAM-aptamer displacement; aptamer displacement, % at 10 µM; actives 4% (n = 2,000); AID 504451, 2011;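 active = aptamer displacement above 40%, near three times the noise of non-fluorescent compounds, on plates passing quality checks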;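 note: negative values mostly reflect intrinsic compound fluorescence rather than true enhancement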
Aptamer quench: counter-screen for GRK2 aptamer inhibitors: fluorescent aptamer quenchers. 110 tested, under 10 active. fluorescence change (kMESF span), kMESF (concentration not given with the values). shares compounds with GRK2 aptamer HTS. AID 504521. Fluorescent RNA aptamer beads, quenching, flow cytometry; hits give high values;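 active = compounds whose bead fluorescence drops by more than 37 kMESF across the dose range, marking them as dye quenchers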
FAM quench CP1: counter-screen for GRK2 aptamer inhibitors: fluorescent aptamer quenchers; shares compounds with GRK2 aptamer HTS; 2,000 tested, under 10 active; Carboxyfluorescein RNA aptamer on beads, flow cytometry quenching; hits give low values; fluorescence response (% of DMSO), % at 10 µM; AID 504580;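 active = compounds that quench the bead-bound fluorescent RNA probe, cutting fluorescence to under half of the solvent control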;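 note: counterscreen run without GRK2 so only probe quenching by compound is measured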
* marks the source's active call; other numbers are inactive results; . = no result shown. Sampled rows, rich in hits. Any-hit rate of the full collection: about 2.5%.

SMILES	NadD inh	Beta2AR agonist	GRK2 aptamer HTS	SENP1 inh	ABHD5 PLIN5 PPI	GRK2 CP1	FAM quench CP1	others
CC1(C)CC(=O)C2=C(C1)NC1=C(C(=O)c3ccccc31)C2c1cccnc1 (centres undefined)	6	-5	2	1	7	.	.
CCN(C(=O)COC(=O)CNC(=O)c1ccc(Cl)cc1Cl)c1c(N)n(Cc2ccccc2)c(=O)[nH]c1=O	3	-3	3	1	-10	.	.
CCCCCC(=O)Nc1cccc(C2=NOC3(C2)C[C@@H](C(N)=O)N(C(=O)c2ccc(OC)cc2)C3)c1 (some centres undefined)	6	5	65*	0	2	13	102	Aptamer quench=-125
COc1cccc(N(CC(=O)NCc2ccco2)C(=O)CCC(=O)Nc2nccs2)c1	2	6	1	0	0	.	.
O=C(OCC(=O)N1CCN(S(=O)(=O)c2ccc(Cl)cc2)CC1)C1CCC1	0	1	1	1	8	.	.
COc1ccc(C(=O)NCC(C)(C)SCc2c(C)cc(C)cc2C)cc1	-5	3	50*	4	-6	-2	98
CC(C)Sc1nc2c([nH]1)c(=N)ncn2Cc1ccccc1	-4	-10	81*	0	-6	0	97
COc1ccc(Nc2nc(-c3sc(N)nc3C)cs2)cc1	17	5	0	2	-17	.	.
Cc1nc(OCC(C)C)c2sc3nc4c(cc3c2n1)COC(C)(C)C4	5	-15	0	-2	-1	.	.
CCOc1ccc(N(CC(=O)NCc2ccccc2OC)S(C)(=O)=O)cc1	2	-1	53*	0	2	0	98
CCCC(=O)C1=C(O)C(C(=O)OC)C(C)(C)CC1=Nc1ccc(N)cc1 (centres undefined)	0	1	5	-1	-2	.	.
COc1ccc(C(=O)N(C)c2ccccc2C(=O)NCCc2ccccc2)cc1	1	-4	0	2	2	.	.
Cc1ccc(CN2CCN(CC(C)C)C(CCO)C2)s1 (centres undefined)	4	4	97*	-2	3	-1	98
Cc1cccc(N/C=C(\[N+](=O)[O-])S(=O)(=O)c2ccccc2)c1C	3	2	0	0	-2	.	.
Cc1cccc(S(=O)(=O)Nc2cc(Cl)ccc2N2CCOCC2)c1	-6	2	81*	2	-2	-2	106
CC1(c2ccc3ccccc3c2)NC(=O)N(CC(=O)N2CCN(c3ccccc3O)CC2)C1=O (centres undefined)	5	-2	3	0	8	4	105
O=C(Nc1cccnc1)c1ccccc1Cl	1	-4	81*	2	7	-2	97
Cc1onc(-c2c(Cl)cccc2Cl)c1C(O)c1ccccc1 (centres undefined)	-3	-2	2	2	3	.	.
O=C(/C=C/c1c(F)cccc1Cl)NCCCN1CCOCC1	-9	-2	4	-3	2	.	.
CCCN1C(=O)c2[nH]nc(-c3cc(Cl)c(C)cc3O)c2C1c1ccc(O)c(OC)c1 (centres undefined)	3	7	0	3	-1	.	.
CCc1cccc(C)c1NC(=O)CSc1n[nH]c(N)n1	-4	6	100*	2	-1	-4	100
Cc1ccc(OCC(=O)Nc2ccc3c(c2)nc(CCN2CCN(c4ccccn4)CC2)n3C)cc1	-2	.	.	1	7	.	.
COC(=O)Nc1ccc(S(=O)(=O)N2CCCC(C(=O)NCC3CCCO3)C2)cc1 (centres undefined)	-11	5	2	1	-2	.	.
Cc1sc2ncnc(NCCCO)c2c1C	3	-8	29	-2	1	-2	103
COc1cc(CNc2ccc(O)cc2)cc(Br)c1OCc1ccccc1	3	3	0	0	-30	.	.
SMILES	NadD inh	Beta2AR agonist	GRK2 aptamer HTS	SENP1 inh	ABHD5 PLIN5 PPI	GRK2 CP1	FAM quench CP1	others
O=c1[nH]c(Cc2cccc(C(F)(F)F)c2)nc2ccccc12	-3	-2	0	2	2	0	100
COc1ccc(CN(C)C(=O)c2ccc(NS(=O)(=O)c3ccc4[nH]c(=O)[nH]c4c3)cc2)c(OC)c1OC	8	4	1	2	-9	.	.
CC1=NN(c2cccc(C(=O)O)c2)C(=O)/C1=C\C=C\c1ccco1	0	6	83*	6	14	60*	96	Aptamer quench=9.6
CCOC(=O)C1(CCCc2ccccc2)CCN(CCCn2cccn2)CC1	-6	2	93*	0	4	-3	106
CC(C)c1c(O)nc(SCc2ccc(F)cc2)[nH]c1=O	0	3	60*	1	10	12	131
CC(=O)Nc1ccc(-c2ccnc3c2CC(C(=O)Nc2cccc(C(F)(F)F)c2)O3)cc1 (centres undefined)	4	.	.	0	2	.	.
CCCCOC(=O)Nc1ccc(C(=O)OC)cc1	-3	-1	0	0	-3	.	.
O=[N+]([O-])c1ccc(N2CCN(c3cccc(Cl)c3)CC2)nc1	-2	2	11	0	3	5	115
COc1ccccc1CNC(=O)c1cccc(NC(=O)c2ccccc2)c1	-3	6	1	1	4	-2	95
Cc1oc(-c2ccc(Cl)cc2)nc1CN1CCCC(C(=O)NCc2cccnc2)C1 (centres undefined)	-2	-4	0	-11	4	-2	100	Aptamer quench=3.4
COc1ccccc1NS(=O)(=O)c1cc(C(=O)NCC(C)(C)N2CCOCC2)ccc1C	1	-2	0	-1	8	.	.
CCCCC[C@@H]1[C@@H]2C(=C(OCC)C[C@@H]3C(=O)N(c4ccccc4)C(=O)[C@H]23)[C@H](c2ccccc2)N1S(=O)(=O)c1ccc(C)cc1	1	.	.	3	-2	.	.
NS(=O)(=O)c1ccc(NC(=S)N2CCC(O)CC2)cc1	-4	9	91*	-1	-10	2	99
Cc1c(/C=N\NC(=O)c2c[nH]c3ccccc23)cnn1C	-4	-8	99*	0	-2	-2	91
